# From PMC5563391 (Investigational new drugs, 2015)
# Columns and labels:
# [1] = Phase 1 pharmacokinetics of ilorasertib in plasma; assay type: in vivo, human; settings: for AUC(0-t) / half-life / AUC(0-inf): human, plasma, po; for half-life: 480 mg, t1/2, arm B, oral twice weekly
# Method in brief: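 Arm A patients took oral test compound once weekly, in the morning, on days 1, 8 and 15 of 28-day cycles, at 10–690 mg. Plasma was sampled intensively up to 72 h after dosing on days 1 and 15. Noncompartmental analysis gave Cmax, Tmax, t½, AUCt and AUC∞, plus dose-normalized values. Results are summarized by dose level as mean ± SD, with individual values where N=1.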
# [2] = system: patients with hematologic malignancies; test: Phase 1 safety and tolerability; assay type: in vivo
# Method in brief: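 Four arms each ran 28-day cycles: oral once weekly (A), oral twice weekly (B), oral once weekly with IV/SC azacitidine on days 1–7 (C), and IV once weekly (D). Dose escalation followed a modified continual reassessment method, with MTD defined as a 30% DLT rate by logistic regression. Toxicity was graded continuously by CTCAE v4.0, with labs, ECG, MUGA/echocardiogram and vital signs monitored.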
# [3] = system: peripheral blood mononuclear cells; test: Cell cycle analysis by flow cytometry; assay type: in vivo, human; settings: arm A
# Method in brief: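 Adults with hematologic malignancies received oral test compound once weekly on days 1, 8 and 15 of 28-day cycles, at doses from 10 to 690 mg. Blood for pharmacodynamics was drawn alongside pharmacokinetic samples. Peripheral blood mononuclear cells were analysed by flow cytometry for the percentage of cells with 2N, 4N or >4N DNA. Only patients with enough cycling cells at baseline were evaluable.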
# [4] = system: placental growth factor (PlGF); test: Placental growth factor concentration, biomarker of VEGF receptor inhibition; assay type: in vivo, human; settings: arm A
# Method in brief: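 Arm A patients received oral test compound once weekly on days 1, 8 and 15 of 28-day cycles, at 10–690 mg. At designated time points after the first dose, blood for PlGF measurement was collected together with pharmacokinetic samples. The change from baseline in PlGF was assessed against dose.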
# [5] = system: patients with advanced hematologic malignancies; test: Clinical response; assay type: in vivo, human
# Method in brief: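 Patients received the test compound in one of four arms, each on a 28-day cycle. Arm A took it orally once weekly on days 1, 8 and 15, and arm B orally on days 1, 2, 8, 9, 15 and 16. Arm C added IV or SC azacitidine on days 1–7 to the once-weekly oral schedule. Arm D received it IV on days 1, 8 and 15. Response used revised International Working Group criteria, or NCCN guidelines for CML.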
structure (smiles),measurement,setting,value
Nc1ncc(-c2cnn(CCO)c2)c2scc(-c3ccc(NC(=O)Nc4cccc(F)c4)cc3)c12 [Ilorasertib],AUC(0-t),[1]; 440 mg,13500 ± 7520 ng·h/mL
same,half-life,"[1]; day 1, N=7",14.9 ± 3.2 h
same,half-life,"[1]; day 15, N=7",15.3 ± 5.1 h
same,AUC(0-inf),[1]; 540 mg,6010 ± 1230 ng·h/mL
same,AUC(0-t),"[1]; 540 mg, AUC0–24, arm A, oral once weekly, first dose, N=3, mean ± SD",5800 ± 1080 ng·h/mL
same,AUC(0-inf),[1]; 640 mg,20300 ± 15000 ng·h/mL
same,AUC(0-t),"[1]; 640 mg, AUC0–24, arm A, oral once weekly, first dose, N=6, mean ± SD",19700 ± 14800 ng·h/mL
same,AUC(0-inf),[1]; 690 mg,8460 ng·h/mL
same,renal excretion of ilorasertib as the parent drug,[1]; in vivo,negligible
same,dose proportionality of Cmax and AUC∞,"[1]; oral, 80- to 690-mg dose range",generally dose proportional
same,patients reporting grade 3 or 4 adverse events,[2]; 42 of 52 patients,80.8%
same,patients reporting at least 1 treatment-emergent adverse event,[2]; 51 of 52 patients,98.1%
same,grade 3/4 adverse event: anemia,"[2]; 52 patients, all arms",13.5%
same,grade 3/4 adverse event: hypertension,"[2]; 52 patients, all arms",28.8%
same,grade 3/4 adverse event: hypokalemia,"[2]; 52 patients, all arms",15.4%
same,grade 3/4 adverse event: hypophosphatemia,"[2]; 52 patients, all arms",11.5%
same,grade 3 or 4 adverse events related to ilorasertib: hypertension,"[2]; 52 patients, all arms",17.3%
same,grade 3 or 4 adverse events related to ilorasertib: pancreatitis,"[2]; 52 patients, all arms",3.8%
same,grade 3 or 4 adverse events related to ilorasertib: proteinuria,"[2]; 52 patients, all arms",3.8%
same,"Treatment-emergent adverse events, any grade: Anemia","[2]; all arms, N=52",7 (13.5) n (%)
same,"Treatment-emergent adverse events, any grade: Any event","[2]; all arms, N=52",51 (98.1) n (%)
same,"Treatment-emergent adverse events, any grade: Arthralgia","[2]; all arms, N=52",8 (15.4) n (%)
same,"Treatment-emergent adverse events, any grade: Bone pain","[2]; all arms, N=52",8 (15.4) n (%)
same,"Treatment-emergent adverse events, any grade: Decreased appetite","[2]; all arms, N=52",8 (15.4 n (%)
same,"Treatment-emergent adverse events, any grade: Diarrhea","[2]; all arms, N=52",23 (44.2) n (%)
same,"Treatment-emergent adverse events, any grade: Epistaxis","[2]; all arms, N=52",7 (13.5) n (%)
same,"Treatment-emergent adverse events, any grade: Fatigue","[2]; all arms, N=52",11 (21.2) n (%)
same,"Treatment-emergent adverse events, any grade: Headache","[2]; all arms, N=52",8 (15.4) n (%)
same,"Treatment-emergent adverse events, any grade: Hypertension","[2]; all arms, N=52",17 (32.7) n (%)
same,"Treatment-emergent adverse events, any grade: Hypokalemia","[2]; all arms, N=52",18 (34.6) n (%)
same,"Treatment-emergent adverse events, any grade: Hypomagnesemia","[2]; all arms, N=52",10 (19.2) n (%)
same,"Treatment-emergent adverse events, any grade: Hypophosphatemia","[2]; all arms, N=52",9 (17.3) n (%)
same,"Treatment-emergent adverse events, any grade: Nausea","[2]; all arms, N=52",23 (44.2) n (%)
same,"Treatment-emergent adverse events, any grade: Peripheral edema","[2]; all arms, N=52",11 (21.2) n (%)
same,"Treatment-emergent adverse events, any grade: Proteinuria","[2]; all arms, N=52",19 (36.5) n (%)
same,"Treatment-emergent adverse events, any grade: Pyrexia","[2]; all arms, N=52",8 (15.4) n (%)
same,"Treatment-emergent adverse events, any grade: Vomiting","[2]; all arms, N=52",10 (19.2) n (%)
same,"Treatment-emergent adverse events, grade 3/4: Acute renal failure","[2]; all arms, N=52",3 (5.8) n (%)
same,"Treatment-emergent adverse events, grade 3/4: Anemia","[2]; all arms, N=52",7 (13.5) n (%)
same,"Treatment-emergent adverse events, grade 3/4: Any grade 3/4 event","[2]; all arms, N=52",42 (80.8) n (%)
same,"Treatment-emergent adverse events, grade 3/4: Bacteremia","[2]; all arms, N=52",3 (5.8) n (%)
same,"Treatment-emergent adverse events, grade 3/4: Febrile neutropenia","[2]; all arms, N=52",4 (7.7) n (%)
same,"Treatment-emergent adverse events, grade 3/4: Fungal pneumonia","[2]; all arms, N=52",4 (7.7) n (%)
same,"Treatment-emergent adverse events, grade 3/4: Hypertension","[2]; all arms, N=52",15 (28.8) n (%)
same,"Treatment-emergent adverse events, grade 3/4: Hypokalemia","[2]; all arms, N=52",8 (15.4) n (%)
same,"Treatment-emergent adverse events, grade 3/4: Hypophosphatemia","[2]; all arms, N=52",6 (11.5) n (%)
same,"Treatment-emergent adverse events, grade 3/4: Hypotension","[2]; all arms, N=52",3 (5.8) n (%)
same,"Treatment-emergent adverse events, grade 3/4: Pneumonia","[2]; all arms, N=52",4 (7.7) n (%)
same,"Treatment-emergent adverse events, grade 3/4: Proteinuria","[2]; all arms, N=52",4 (7.7) n (%)
same,"Treatment-emergent adverse events, grade 3/4: Sepsis","[2]; all arms, N=52",3 (5.8) n (%)
same,DLTs,"[2]; arm A, PO once weekly monotherapy, 640 mg, 6 patients",Grade 3 pancreatitis ^a
same,recommended phase 2 dose (RPTD),"[2]; arm A, oral monotherapy once weekly",540 mg
same,DLTs,"[2]; arm B, 320 or 480 mg twice weekly",No DLTs
same,recommended phase 2 dose (RPTD),"[2]; arm B, oral monotherapy twice weekly",480 mg
same,DLTs,"[2]; arm D, IV once weekly, 32 mg",No DLTs
same,association between ilorasertib dose and cell cycle arrest,[3],No association
same,increase in the number of cells with 4N DNA and polyploidy,[3]; 9 patients with sufficient cycling cells at baseline,≥ 2 fold
same,increase in PlGF,"[4]; after the first dose, dose range 10 to 690 mg",≥ 2 fold
same,relationship between dose and the magnitude of change in PlGF,[4],no apparent relationship
same,patients with a best response of stable disease,[5]; 52 patients,Twelve
same,patients with an objective response,"[5]; AML patients, among 52 patients",3
same,patients with CR with incomplete blood count recovery (CRi),"[5]; AML, arm A, 640 mg, end of cycle 1",1
same,patients with complete response (CR),"[5]; AML, arm A, 690 mg, end of cycle 8",1
same,patients with partial response,"[5]; AML, arm B, 480 mg, end of cycle 2",1
